ABHD5-PLIN5 inh = ABHD5-PLIN5 interaction inhibitors, primary screen, cell lysate, split luciferase complementation, luminescence. 0.78% of 360,000 active. Perilipin-5 (Homo sapiens) + 1-acylglycerol-3-phosphate O-acyltransferase ABHD5 (Homo …. inhibition, % at 4 µM. AID 602281, 2012. Split G. princeps luciferase complementation, 4 h;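 active = inhibition above the mean inhibition across every tested compound plus 3 SD, cut at about 22% in these data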;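 also: 0% = DMSO only wells and the 100% control is not disclosed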
Target sequence (Q00G26 whole entry, looked up): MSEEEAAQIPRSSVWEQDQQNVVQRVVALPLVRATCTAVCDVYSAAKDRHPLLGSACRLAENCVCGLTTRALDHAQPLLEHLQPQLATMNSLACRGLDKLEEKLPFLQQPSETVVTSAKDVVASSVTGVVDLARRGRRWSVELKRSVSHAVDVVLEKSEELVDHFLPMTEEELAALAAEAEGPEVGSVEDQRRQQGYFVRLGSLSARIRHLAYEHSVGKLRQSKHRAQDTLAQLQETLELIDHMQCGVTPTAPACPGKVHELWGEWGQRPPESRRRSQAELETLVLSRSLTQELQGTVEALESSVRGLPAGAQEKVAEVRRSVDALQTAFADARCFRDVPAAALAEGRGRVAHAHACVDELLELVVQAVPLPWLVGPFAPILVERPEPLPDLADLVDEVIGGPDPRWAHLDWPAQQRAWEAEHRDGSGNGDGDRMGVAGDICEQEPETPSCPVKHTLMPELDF
Target sequence (Q8WTS1 whole entry, looked up): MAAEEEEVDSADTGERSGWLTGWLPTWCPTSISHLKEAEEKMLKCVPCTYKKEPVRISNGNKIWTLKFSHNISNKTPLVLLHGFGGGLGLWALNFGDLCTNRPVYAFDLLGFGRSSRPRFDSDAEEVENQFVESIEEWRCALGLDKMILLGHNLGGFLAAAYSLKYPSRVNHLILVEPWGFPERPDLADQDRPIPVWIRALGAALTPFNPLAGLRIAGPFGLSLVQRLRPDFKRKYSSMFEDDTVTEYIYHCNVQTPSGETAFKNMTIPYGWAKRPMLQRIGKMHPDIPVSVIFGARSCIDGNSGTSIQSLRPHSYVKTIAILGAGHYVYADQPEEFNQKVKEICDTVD
Rin1-Abl PPI inh = inhibitors of Rin1-Abl protein binding, primary screen, biochemical, TR-FRET; inhibition, % at 7.35 µM; 0.4% of 360,000 active; Tyrosine-protein kinase ABL1 (Homo sapiens) + Ras and Rab interactor 1 (Homo sapiens), …; AID 588664, 2011; in the data active = inhibition above about 5%, passing the limit was not always enough
NadD block = inhibitors of S. aureus NadD, primary screen, biochemical, colorimetric, uHTS; inhibition, % at 20 µM; Nicotinate-nucleotide adenylyltransferase NadD (Staphylococcus aureus N315); purified NadD enzyme, colorimetric absorbance read-out; 0.78% of 360,000 active; AID 602399, 2012; in the data active = inhibition above about 26%
Rpn11 block = Rpn11 (PSMD14) deubiquitinase inhibitors, primary screen, biochemical, fluorescence polarization, uHTS; human 26S proteasome, Ub4-pepOG fluorescence polarization; 20S core pre-blocked with epoxomicin; 26S proteasome non-ATPase regulatory subunit 14 (Homo sapiens), O00487; 0.59% of 360,000 active; inhibition, % at 20 µM;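 active = inhibition at 20 µM, scaled to each plate's controls, above about 33%, limit read from the data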
XiGFP reactiv = activators of inactive X chromosome reactivation, primary screen, imaging, XiGFP fibroblasts, GFP high-content imaging, set 2. activation, % at 7.58 µM. XiGFP mouse fibroblasts, % GFP-positive cells imaging, 3 d; cells co-treated with 5-aza-dC sensitizer; scaled so ellipticine positive control = 100%. 0.055% of 360,000 active;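 active = mean normalized replicate activation at least 10% and every replicate at or above 10%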;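 also: 0% = median of on-plate neutral control wells and 100% = ellipticine 6 µM median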
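System: 68-5-11 XiGFP fibroblast line; Timing: 3 days compound exposure; Compound dosing: one concentration, pinned; Benchmarks: positive control ellipticine, 6 µM final; Buffer or medium: DMEM containing 5-aza-dC.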
Rin1-Abl confirm = Rin1-Abl binding inhibitor retest, confirmation, biochemical, TR-FRET. shares compounds with Rin1-Abl PPI inh. purified proteins. inhibition, % at 7.35 µM. 49% of 1,300 active. AID 602124, 2011
GFP quench = GFP fluorescence inhibitors and quenchers, artefact control for Rin1-Abl interaction inhibitor project, biochemical. shares compounds with Rin1-Abl PPI inh. inhibitors/quenchers counterscreen. inhibition, % at 6.75 µM. 8.5% of 1,300 active;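 also: ABL1-eGFP fusion protein alone without its partner RIN1-SBP; 0% = protein with vehicle and 100% = wells lacking protein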
GFP quench dose = GFP fluorescence inhibitors and quenchers, dose response, artefact control for Rin1-Abl interaction inhibitor project, biochemical | 230 tested, under 10 active | shares compounds with Rin1-Abl PPI inh | IC50, µM | GFP fluorescence interference/quenching counterscreen; call rule not given here;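 also: ABL1-eGFP fusion protein alone without its RIN1 binding partner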
* = called active by the depositor; . = no result shown. Compounds with a hit are over-represented: about 1.9% of the library has one in this group of screens. Rule as the data show it, unless noted: active = inhibition above about 6.5%; inactive = the rest.

SMILES	ABHD5-PLIN5 inh	Rin1-Abl PPI inh	NadD block	Rpn11 block	XiGFP reactiv	Rin1-Abl confirm	GFP quench	others
CO[C@H]1CN(C)C(=O)c2ccc(NC(=O)NC(C)C)cc2OC[C@H](C)N(C(=O)CC2CC2)C[C@H]1C	.	.	.	.	0.3	.	.
COc1ccc2cnn(CCOc3ccccc3)c(=O)c2c1OC	5.4	14.1*	1.6	-2.1	.	-0.9	1.1
Cc1cc(=O)n2nc(N3CCCC(C(=O)N4CCc5ccccc54)C3)sc2n1 (stereo not drawn)	6.8	12.7*	-3.6	3.6	.	16.6*	0.8
C[C@@H]1CN([C@H](C)CO)C(=O)c2cc(NS(=O)(=O)c3ccccc3)ccc2O[C@H]1CN(C)C(=O)Nc1ccc(C(F)(F)F)cc1	.	.	.	.	0.0	.	.
CCc1ccc(NC(=O)Cn2c(=O)oc3cc(S(=O)(=O)N4CCOCC4)ccc32)cc1	-7.0	8.1*	8.9	4.3	0.0	1.5	-0.6
Cc1ccc(C)n1NC(=O)c1ccc(Cl)cc1	0.2	1.9	8.7	1.5	.	.	.
CCN(CC)C(=O)N1CCN(Cc2ccc3c(c2)OCO3)CC1	-1.9	-7.6	2.9	-2.1	0.2	.	.
COc1ccc(/C=C/C(=O)NCC2COc3ccccc3O2)cc1OC (stereo not drawn)	0.8	-3.3	-2.0	-1.4	-0.1	.	.
CCc1ccc(CN2CCC(Oc3ccc(C(=O)N4CCCCC4)cc3)CC2)cc1	6.2	10.1*	1.6	-8.3	0.5	3.1	-1.6
COc1ccc2c3c(n(C)c2c1)[C@H](CO)N(Cc1cccc(Cl)c1)CC31CCN(C(C)=O)CC1	.	.	.	.	-0.1	.	.
N#Cc1c(N)n(CCc2ccc(F)cc2)c2nc3ccccc3nc12	-19.8	0.7	6.7	17.1	.	.	.
COc1ccc(CC(=O)Nc2ccc(S(=O)(=O)N3CCCCC3)cc2)cc1OC	5.6	10.4*	-6.1	1.7	0.0	6.7*	-1.0
C[C@@H]1CN([C@H](C)CO)C(=O)c2cccc(NC(=O)C3CCCCC3)c2O[C@@H]1CN(C)Cc1ccc(C(=O)Nc2ccccc2N)cc1	.	.	.	.	0.6	.	.
O=C(CSC1=NNC(c2ccccn2)S1)Nc1ccccc1 (stereo not drawn)	9.7	6.5*	-0.8	24.8	-0.1	-5.6	2.5
COc1cc(C(=O)Nc2ccc(S(=O)(=O)N3CCOCC3)cc2)c([N+](=O)[O-])cc1OC	-0.5	11.1*	-0.3	-0.1	0.0	0.4	0.0
COc1ccc(/C=C/c2c([N+](=O)[O-])c(=O)n(C)c(=O)n2C)cc1O	1.5	-3.2	-0.3	-1.7	.	.	.
O=C(CCn1c(=S)[nH]c2ccccc2c1=O)Nc1cccc(Cl)c1	-1.3	-11.8	-7.9	-5.5	0.0	.	.
CN1C(=O)N(C)N(Cc2ccccc2)C(=O)N1Cc1ccccc1	.	.	.	.	0.1	.	.
CC(=O)c1ccc(OCCCC(=O)N2CCN(S(=O)(=O)c3ccc(C)cc3C)CC2)cc1	-13.2	7.5*	-0.4	-6.0	0.1	-0.1	-0.1
CN(CC(=O)Nc1ccccc1C(F)(F)F)Cc1c(O)ccc2ccccc12	10.2	1.8	-8.7	-6.7	0.1	.	.
C[C@@H]1CN([C@@H](C)CO)C(=O)c2cccc(NC(=O)CCCCCC(=O)Nc3ccccc3N)c2O[C@@H]1CN(C)S(C)(=O)=O	.	.	.	.	-1.5	.	.
COc1ccc(Cc2nc3ccc(C(=O)NCC4COCCO4)cc3o2)cc1 (stereo not drawn)	8.3	7.8*	-3.0	-2.3	0.1	-0.7	-1.2
O=C1C=CC(=O)c2c(O)c(N3CCN(CCO)CC3)c(Cl)c(O)c21	-6.6	47.9*	49.6*	-81.6	-0.1	51.2*	23.6*
Cc1ccc(CCNC(=O)c2ccc(NC3=NC4CS(=O)(=O)CC4S3)cc2)cc1 (stereo not drawn)	10.7	8.5*	7.8	1.2	0.0	9.3*	0.5
